Measured values published in ChEMBL document CHEMBL1127615, “5,7-Dimethoxy-3-(4-pyridinyl)quinoline is a potent and selective inhibitor of human vascular beta-type platelet-derived growth factor receptor tyrosine kinase” (J Med Chem, 1994).

Legend:
[1] = target: Receptor tyrosine-protein kinase erbB-2 (Homo sapiens, UniProt P04626); assay: Inhibition of erbB2 receptor
[2] = Inhibition of vascular smooth muscle cell proliferation by [3H]thymidine incorporation; format: functional; settings: Homo sapiens
Outline: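 Primary human vascular smooth muscle cells, serum-starved 48 h, then inhibitor for 2 h, PDGF-BB (10 ng/mL) for 24 h, then [3H]thymidine (0.5 μCi/mL) for 24 h more. Cells were washed with ice-cold 5% TCA, extracted with 0.1 N NaOH (30 min, 25 °C), neutralized and counted. Inhibition is relative to vehicle (≤0.5% DMSO).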

[3] = target: Tyrosine-protein kinase Lck (Homo sapiens, UniProt P06239); assay: Inhibition of p56 lck kinase
Protein kinase C (PKC) = assay: Inhibition of Serine/threonine protein kinases C; format: protein assay, Homo sapiens
[4] = target: Platelet-derived growth factor receptor (Homo sapiens, UniProt P09619+P16234); assay: Inhibition of Platelet-derived growth factor receptor tyrosine kinase; format: protein-complex assay

Chain of Receptor tyrosine-protein kinase erbB-2 (P04626 whole entry): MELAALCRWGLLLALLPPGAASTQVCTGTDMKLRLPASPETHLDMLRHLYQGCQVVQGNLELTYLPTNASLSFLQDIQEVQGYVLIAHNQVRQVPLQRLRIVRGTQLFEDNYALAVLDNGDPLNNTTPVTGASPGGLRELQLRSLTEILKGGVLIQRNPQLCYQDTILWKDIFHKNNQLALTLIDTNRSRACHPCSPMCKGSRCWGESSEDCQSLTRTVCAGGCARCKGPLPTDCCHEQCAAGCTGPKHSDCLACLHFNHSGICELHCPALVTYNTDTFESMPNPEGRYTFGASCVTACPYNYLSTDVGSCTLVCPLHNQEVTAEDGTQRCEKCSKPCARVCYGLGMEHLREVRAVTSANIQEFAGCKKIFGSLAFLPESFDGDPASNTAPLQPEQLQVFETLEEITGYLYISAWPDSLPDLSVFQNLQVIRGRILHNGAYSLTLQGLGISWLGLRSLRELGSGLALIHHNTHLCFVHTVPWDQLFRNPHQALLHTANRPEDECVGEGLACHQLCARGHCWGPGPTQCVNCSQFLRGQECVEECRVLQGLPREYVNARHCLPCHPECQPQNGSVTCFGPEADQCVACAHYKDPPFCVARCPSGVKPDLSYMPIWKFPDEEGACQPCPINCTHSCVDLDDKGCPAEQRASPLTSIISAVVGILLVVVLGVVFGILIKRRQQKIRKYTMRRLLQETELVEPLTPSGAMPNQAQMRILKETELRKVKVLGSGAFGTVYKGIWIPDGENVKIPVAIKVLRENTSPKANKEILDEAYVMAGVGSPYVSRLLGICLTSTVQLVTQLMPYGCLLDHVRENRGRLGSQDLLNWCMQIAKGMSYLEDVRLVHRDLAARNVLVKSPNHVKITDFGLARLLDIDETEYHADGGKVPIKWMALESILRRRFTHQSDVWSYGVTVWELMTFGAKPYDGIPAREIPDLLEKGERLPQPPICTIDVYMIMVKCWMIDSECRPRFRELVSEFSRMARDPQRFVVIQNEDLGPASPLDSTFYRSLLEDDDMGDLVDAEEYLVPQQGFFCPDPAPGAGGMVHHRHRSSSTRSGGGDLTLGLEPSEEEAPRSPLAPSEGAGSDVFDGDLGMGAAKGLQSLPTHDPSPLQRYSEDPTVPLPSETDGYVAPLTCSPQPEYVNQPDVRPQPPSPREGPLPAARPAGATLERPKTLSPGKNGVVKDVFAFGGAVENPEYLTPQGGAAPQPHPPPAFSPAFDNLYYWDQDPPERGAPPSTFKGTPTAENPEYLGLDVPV
Chain of Tyrosine-protein kinase Lck (P06239 whole entry): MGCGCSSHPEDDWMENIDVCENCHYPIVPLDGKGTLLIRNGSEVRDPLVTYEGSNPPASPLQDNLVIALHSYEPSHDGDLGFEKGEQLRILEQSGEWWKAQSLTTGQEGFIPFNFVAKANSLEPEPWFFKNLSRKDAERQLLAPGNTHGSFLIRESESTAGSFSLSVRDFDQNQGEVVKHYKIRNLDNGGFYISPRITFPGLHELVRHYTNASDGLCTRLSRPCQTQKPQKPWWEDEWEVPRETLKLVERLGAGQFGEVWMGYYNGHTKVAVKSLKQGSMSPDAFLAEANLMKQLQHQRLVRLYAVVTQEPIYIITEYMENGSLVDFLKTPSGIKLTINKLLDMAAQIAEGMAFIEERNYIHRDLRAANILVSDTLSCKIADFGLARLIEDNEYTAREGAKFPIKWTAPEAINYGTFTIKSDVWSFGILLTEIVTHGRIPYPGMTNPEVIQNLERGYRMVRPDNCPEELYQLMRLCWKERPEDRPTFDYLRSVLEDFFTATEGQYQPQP

Row | Structure (SMILES) | IC50 [1] | IC50 [3] | IC50 (Protein kinase C (PKC)) | IC50 [4] | IC50 [2]
1 | COc1cc2cc(-c3ccncc3)cnc2cc1OC | > 10 µM | > 10 µM | > 10 µM | – | 1.8 µM
2 | COc1ccc2ncc(-c3ccncc3)c(C)c2c1 | – | – | – | > 50 µM | –
3 | COc1cc(OC)c2cc(-c3ccncc3)cnc2c1 | > 10 µM | – | > 10 µM | – | 0.9 µM
4 | Oc1cc2cc(-c3ccncc3)cnc2cc1O | – | – | > 10 µM | 36 µM | –
5 | COc1ccc2c(C)c(-c3ccncc3)cnc2c1 | – | – | – | > 50 µM | –

More lines, in order of falling IC50 [4], values ahead:

Row | IC50 [1] | IC50 [3] | IC50 (Protein kinase C (PKC)) | IC50 [4] | Structure (SMILES) | IC50 [2]
6 | – | – | – | 9.2 µM | Oc1ccc2cc(-c3ccncc3)cnc2c1 | > 10 µM
7 | – | – | – | 1.5 µM | c1ccc2ncc(-c3ccncc3)cc2c1 | –
8 | – | – | – | 1.3 µM | Oc1cc(O)c2cc(-c3ccncc3)cnc2c1 | 5.5 µM
9 | – | – | – | 0.6 µM | COc1ccc2cc(-c3ccncc3)cnc2c1 | 6.5 µM
10 | – | – | – | 0.4 µM | COc1cc2ncc(-c3ccncc3)cc2c(OC)c1OC | 3.5 µM
11 | – | – | – | 0.4 µM | COc1ccc2ncc(-c3ccncc3)cc2c1 | –
12 | – | – | > 10 µM | 0.3 µM | Clc1ccc2cc(-c3ccncc3)cnc2c1 | –
